This is a sample that favours compounds with a hit; in the whole collection about 2.2% have one here.
PvdQ acylase: blocks Pseudomonas aeruginosa PvdQ acylase activity | purified PvdQ acylase, fluorescence plate reader | inhibition, % at 10 µM | 340,000 tested, 0.063% active; in the data active means inhibition above about 30%, passing the limit was not always enough;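 further: 0% = vehicle neutral wells and 100% = reference inhibitor wells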
HIV Env fusion: HIV envelope-mediated fusion inhibition; HeLa-JRFL Env/CEM21 cell fusion, luciferase; inhibition, % at 12.3 µM; 360,000 tested, 1.1% active; AID 651610;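 active means mean replicate inhibition score of at least 50 and every replicate individually at or above 50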;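 further: 0% = plate neutral controls and 100% = maraviroc near 300 nM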
rRNA inh HTS: selective bacterial rRNA inhibition in E. coli; E. coli WT GFP vs humanized-ribosome RFP mutants, fluorescence, 24 h; active compounds read low; DMSO median 0, no signal -100; GFP signal change (wild-type ribosome), % (no concentration beside the values); 350,000 tested, 1.6% active;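 active means significant combined selectivity score with lowered wild-type GFP, culture density cut under 30%, mutant RFP and density less affected; inactive means any of these conditions unmet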
FN deposit inh: fibronectin deposition inhibition | AH1F fibroblasts, Alexa488-fibronectin deposition fluorescence, overnight | inhibition, % at 12.6 µM | 350,000 tested, 0.086% active | AID 743247;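 active means mean inhibition across replicates of 30% or more, regardless of how many single replicates reach that level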;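 further: positive control wells lacked labelled fibronectin entirely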
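Assay system: AH1F fibroblast monolayer, labelled fibronectin deposition. Amount: 10000 cells per well. Also added: labelled fibronectin 24 nM. Compound: single-point pinned compound. Incubation: cell attachment 1 h, compound and FN exposure overnight. Detection: fluorescence after three HBSS washes, excitation 485 nm, emission 525 nm. Read-out: inhibition of fibronectin deposition signal.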
PDI inh: blocks human protein disulfide isomerase activity | inhibition, % at 10 µM | 350,000 tested, 0.052% active | P07237 | PDI insulin aggregation turbidity, A650, 90 min;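 active means mean inhibition across replicates of 30% or more, whatever share of single replicates reach that level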
ERp5 inh: inhibitors of human ERp5 | AID 651711 | inhibition, % at 9.99 µM | Q15084 | ERp5 insulin aggregation, absorbance 650 nm, 90 min | 350,000 tested, 0.05% active;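 active means mean replicate inhibition above about 25%, with every replicate also reaching it, limit read from the data, passing the limit was not always enough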
Target sequence (Q15084 whole entry, looked up): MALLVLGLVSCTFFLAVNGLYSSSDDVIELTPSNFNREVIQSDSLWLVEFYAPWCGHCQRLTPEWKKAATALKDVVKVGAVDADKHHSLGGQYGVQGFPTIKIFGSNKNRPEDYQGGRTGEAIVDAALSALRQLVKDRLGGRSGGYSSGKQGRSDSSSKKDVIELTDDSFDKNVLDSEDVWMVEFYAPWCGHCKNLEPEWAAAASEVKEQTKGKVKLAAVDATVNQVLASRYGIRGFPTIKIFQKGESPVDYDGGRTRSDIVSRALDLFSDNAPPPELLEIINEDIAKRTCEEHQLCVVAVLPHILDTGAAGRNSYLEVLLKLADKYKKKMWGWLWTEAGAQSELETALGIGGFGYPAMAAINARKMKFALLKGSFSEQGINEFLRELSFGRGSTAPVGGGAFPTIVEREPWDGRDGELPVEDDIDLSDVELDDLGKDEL
Active calls of the source: *; [ ] = another dose, or the depositor's remark.

Results for O=C1NC(=S)NC1=Cc1ccc(Cl)cc1Cl ?
PvdQ acylase: 6.8; HIV Env fusion: -45.2; rRNA inh HTS: -25.2*; FN deposit inh: -4.6; PDI inh: 5.1; ERp5 inh: -6.8

What do the screens show for `CCCNC(=O)C[C@H]1C[C@H]2c3cc(NS(C)(=O)=O)ccc3O[C@H]2[C@@H](CO)O1`?
rRNA inh HTS: 0.6; FN deposit inh: -34.1; ERp5 inh: 26.7*

Results for O=C(Cc1cccnc1)N1CC(=O)N2[C@H](C1)[C@@H](c1ccc(-c3cccc(F)c3)cc1)[C@@H]2CO ?
rRNA inh HTS: -10.7

What do the screens show for `COC1=CC(=O)c2nc(Cl)ccc2C1=O`?
HIV Env fusion: 24.1; rRNA inh HTS: 4.7; FN deposit inh: 9.7; ERp5 inh: 9.7

Results for O=S(=O)(c1ccc(F)cc1)N1CCCCN2[C@@H](CO)[C@H](c3ccc(-c4ccccc4F)cc3)[C@@H]2C1 ?
ERp5 inh: 1.5

Results for CNC[C@H]1OCCCC[C@H](C)Oc2ccc(NS(=O)(=O)c3cn(C)cn3)cc2C(=O)N([C@@H](C)CO)C[C@H]1C ?
HIV Env fusion: -17.3[16.7 µM]; rRNA inh HTS: 5.1

Results for CCC(=O)N1CC2(C1)[C@H](c1ccc(-c3cccc(F)c3)cc1)[C@H](CO)N2CC1CC1 ?
rRNA inh HTS: -3.6; ERp5 inh: -2.7

How did Cc1noc(C)c1S(=O)(=O)Nc1ccc2c(c1)C(=O)N([C@@H](C)CO)C[C@@H](C)[C@@H](CN(C)C(=O)CCCN(C)C)OCCCC[C@@H](C)O2 do in these assays?
HIV Env fusion: -8.0[16.7 µM]; rRNA inh HTS: 1.4

How did Cc1ccc(S(=O)(=O)Nc2cccc3c2O[C@@H](CN(C)S(=O)(=O)c2ccc(F)cc2)[C@H](C)CN([C@@H](C)CO)C3=O)cc1 do in these assays?
HIV Env fusion: 25.3[16.7 µM]; rRNA inh HTS: 2.4

How did O=C(CC1CC1)N[C@@H]1CC[C@@H](CCNS(=O)(=O)c2ccc(Cl)cc2)O[C@H]1CO do in these assays?
HIV Env fusion: 2.6[16.7 µM]; rRNA inh HTS: 0.9; FN deposit inh: -4.9; ERp5 inh: -1.4

What do the screens show for `COCCNC(=O)[C@@H]1[C@@H](CO)[C@@H]2Cn3c(ccc(-c4ccccc4)c3=O)[C@H]1N2C`?
rRNA inh HTS: -2.0; ERp5 inh: 4.8

Results for Cc1nc2ccccc2n2c(-c3ccccc3)c3c(=O)n(C)c(=O)n(C)c3c12 ?
PvdQ acylase: -8.5; HIV Env fusion: -101.1; rRNA inh HTS: -34.0*; FN deposit inh: 14.5; PDI inh: 3.1; ERp5 inh: 8.7

How did O=C(Nc1ccc(OCC(F)(F)C(F)F)c(C(F)(F)F)c1)c1ccccc1 do in these assays?
PvdQ acylase: 2.1; PDI inh: -2.2

What do the screens show for `C[C@@H]1CN([C@@H](C)CO)C(=O)Cc2cc(NC(=O)Nc3ccc(C(F)(F)F)cc3)ccc2O[C@@H]1CN(C)Cc1ccc(Cl)c(Cl)c1`?
HIV Env fusion: 18.3[16.7 µM]; rRNA inh HTS: 5.7; FN deposit inh: 3.5; ERp5 inh: 49.9*

What do the screens show for `Cc1noc(C)c1S(=O)(=O)N(C)C[C@H]1Oc2ccc(NC(=O)NC(C)C)cc2CC(=O)N([C@H](C)CO)C[C@H]1C`?
HIV Env fusion: 6.2[16.7 µM]; rRNA inh HTS: 6.4; ERp5 inh: -2.4

What do the screens show for `CCCc1cc(C(=O)OC)c(NC(=O)CCC(=O)O)s1`?
PvdQ acylase: 0.4; HIV Env fusion: 11.2; rRNA inh HTS: 2.2; FN deposit inh: 33.1*; PDI inh: -9.9; ERp5 inh: -2.1

What do the screens show for `CC(C)[C@@H]1CC[C@@H](C)C[C@H]1OC(=O)C[n+]1cc(-c2ccc(Cl)cc2)n2c1CCCCC2`?
PvdQ acylase: -14.5; HIV Env fusion: 82.7*; FN deposit inh: -1.1; PDI inh: 4.1; ERp5 inh: 23.8

How did CCCc1cc(=O)n2[nH]cc(-c3ccc(Cl)cc3)c2n1 do in these assays?
PvdQ acylase: -1.3; HIV Env fusion: 84.9*; rRNA inh HTS: -43.8; FN deposit inh: 2.9; PDI inh: -5.2; ERp5 inh: -0.9

Screening results (PubChem)
